Results gathered from unrelated publications.
Each line is one published result; the experiments were not run side by side.
Target: Mitogen-activated protein kinase kinase kinase kinase 4 (MAP4K4, Homo sapiens, UniProt O95819)

Compound | read-out | mode | method | concentration | measurement | result
CCCS(=O)(=O)Nc1ccc(F)c(C(=O)c2c[nH]c3ncc(-c4ccc(Cl)cc4)cc23)c1F | enzyme activity | inhibitor |  | 1 µM | inhibition | < 10%
O=C1NC(=O)c2cc(Nc3ccc(F)cc3)c(Nc3ccc(F)cc3)cc21 | cell-free assay |  |  | 0.5 µM | remaining signal | 91.2%
CC(C)(C)c1nc2c(s1)c1nc(N)ncc1c1ccc(NS(=O)(=O)c3c(F)cccc3F)c(F)c12 | enzyme activity | inhibitor | radiometric | 1 µM | remaining activity | 95%
CN(C(=O)c1ccccc1)c1cc(N(C)c2ccc3c(c2)CCc2ccc(C(=O)NCCN4CCOCC4)cc2C3=O)ccc1F | cell-free assay |  | competition with immobilised ligand | 1 µM | remaining binding | 100%
Oc1cccc(-c2nc(N3CCOCC3)c3oc4ncccc4c3n2)c1 | cell-free assay |  |  | 0.5 µM | remaining signal | 91.4%
Cc1sc(C(=O)NC2COC2)cc1-n1cc(NC(=O)Nc2c(F)cccc2Cl)cn1 | enzyme activity | inhibitor |  | 10 µM | remaining activity | 93.4%
O=C(NC[C@@H]1[C@H]2CN(C(=O)OCc3cc(C(F)(F)F)cc(C(F)(F)F)c3)C[C@@H]12)c1ccc2[nH]nnc2c1 | cell-free assay |  | competition with immobilised ligand | 1 µM | remaining binding | 100%
COc1cc2c(N3CCN(C(=O)Nc4ccc(OC(C)C)cc4)CC3)ncnc2cc1OCCCN1CCCCC1 | cell-free assay |  |  | 0.5 µM | remaining signal | 96.6%
CO[C@@H](C)c1c(Nc2ccc([C@H](N(C)C(=O)C3CCS(=O)(=O)CC3)C(F)(F)F)cc2)cnc2cc(Cl)nn12 | cell-free assay |  | competition with immobilised ligand | 1 µM | remaining binding | 100%
COc1cc2ncnc(Nc3ccc(Oc4ccccc4)c(C)c3C)c2cc1OC | enzyme activity | inhibitor |  | 1 µM | inhibition | -3%
CCCCN(CCCC)C(=O)CN1C[C@@H](c2cc(OC)c3c(c2)OCO3)[C@H](C(=O)O)[C@H]1CC(C)(C)CCC | cell-free assay |  | competition with immobilised ligand | 1 µM | remaining binding | 88.9%
O=C1Nc2ccc(Cl)cc2C1=Cc1cc(Cl)c(O)c(Cl)c1 | cell-free assay |  |  | 0.5 µM | remaining signal | 4.48%
Cc1ccc(C(=O)NCc2ccsc2)cc1C#Cc1cn(C(C)C)c2ncnc(N)c12 | enzyme activity | inhibitor |  | 1 µM | activity vs control | 146%
CC(C)(O)[C@H]1CC[C@H](Nc2ccc3ncc(-c4cccc(C(F)(F)F)c4)n3n2)CC1 | enzyme activity | inhibitor |  | 1 µM | remaining activity | 90.6%
CN1CC(Oc2cnc(C#N)cc2-c2ccn3nc(NC(=O)C4CC4)cc3c2)C1 | enzyme activity | inhibitor |  | 1 µM | inhibition | 13%
Cc1nc(C2CCN(C(=O)c3ccc(OC(F)(F)F)cc3N)CC2)c2ncc(N3CCN(C)CC3)cc2n1 | cell-free assay |  | competition with immobilised ligand | 1 µM | remaining binding | 100%
N#CCCc1ccc2c(c1)-c1[nH]c3ccc([N+](=O)[O-])cc3c1CC(=O)N2 | cell-free assay |  |  | 0.5 µM | remaining signal | 6.82%
